Test [1] has as its target AtsB (Mycobacterium tuberculosis, UniProt O65931). The note with it: 10 µM probe, 7-8 min; native gel-resolved lysate.
The test system of test [2] is Helix pomatia sulfatase. In words: fluorogenic hydrolysis assay. Format: biochemical. As to conditions: read-out: Helix pomatia ^[b]; potassium acetate buffer pH 5.0, 37 °C. In short, it runs like this: (§1)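 Commercial Helix pomatia sulfatase was incubated with the fluorogenic sulfate substrate in potassium acetate buffer (pH 5.0) at 37 °C. Formation of the released fluorophore was monitored over time. Substrate-only reactions without enzyme served as the background control. KM and Vmax (pmoles/sec) were derived from the kinetics, and Vmax/KM was calculated from them.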

Test [3] relates to Helix pomatia sulfatase. As to the kind of experiment: fluorogenic hydrolysis assay. The test is classed as biochemical. The note with it: read-out: Helix pomatia ^[b]; potassium acetate buffer pH 5.0, 37 °C. The procedure, abridged:
as §1
This is another data set of the same source.

Like-named read-outs stand apart in the source and are kept apart here.

Experimental findings from paper PMC4084507 (Chembiochem : a European journal of chemical biology, 2014) are described below.

Regarding `CC1(C)C2=C(Cl)C(=O)C(Cl)=CC2=Nc2ccc(OS(=O)(=O)O)cc21` [DDAO-sulfate], the “in-gel fluorescence after native gel of lysate” value in test [1] was “AtsB can hydrolyze both RS and DDAO-sulfate, but not MFS”.
With `COc1ccc2c(c1)Oc1cc(OS(=O)(=O)O)ccc1C21OC(=O)c2ccccc21` (stereo not shown) [MFS], in test [2], the Km came out at 24.8 ± 2.2 µM.
Turning to `O=c1ccc2nc3ccc(OS(=O)(=O)O)cc3oc-2c1` [RS], the Km in test [3] was 17.5 ± 0.9 µM. The “in-gel fluorescence after native gel of lysate” value in test [1] was “AtsB can hydrolyze both RS and DDAO-sulfate, but not MFS”.
